ChEMBL document CHEMBL4680069, “Itaconate is a covalent inhibitor of the Mycobacterium tuberculosis isocitrate lyase” (RSC Med Chem, 2021)
Activity calls are given as the source filed them. The calls are words filed in the database; no cut-off is given here.

Columns and labels:
[1] = Covalent inhibition of wild type N-terminal polyhis-tagged TEV protease cleavage site fused Mycobacterium tuberculosis ICL1 expressed in Escherichia coli BL21 (DE3) using DL-isocitrate as substrate measured after 1 hr by UV-Vis spectrophotometric analysis
Procedure, shortened: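 Recombinant ICL1 at 20 nM with 1 mM DL-isocitrate and 1 mM MgCl2 in 50 mM Tris pH 7.5. Includes 10 mM phenylhydrazine-HCl to trap product. Inhibitor tested at varying concentrations to give IC50. Four separate measurements; errors are standard deviations.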

[2] = system: Mycobacterium tuberculosis; assay: Binding affinity to wild type N-terminal polyhis-tagged TEV protease cleavage site fused Mycobacterium tuberculosis ICL1 expressed in Escherichia coli BL21 (DE3) assessed as covalent adduct formation in presence of glyoxylate by NMR binding analysis
[3] = Binding affinity to wild type N-terminal polyhis-tagged TEV protease cleavage site fused Mycobacterium tuberculosis ICL1 expressed in Escherichia coli BL21 (DE3) in presence of Mg2+ and glyoxylate by NMR binding analysis
[4] = system: Mycobacterium tuberculosis; assay: (§1) Binding affinity to recombinant Mycobacterium tuberculosis CDC1551 ICL2 (Cys215-Arg233) expressed in Escherichia coli BL21 (DE3) LOBSTR assessed as covalent adduct formation at 1 mM incubated overnight in presence of Mg2+ followed by trypsin protease digestion by tandem mass spectrometry analysis; settings: time 12.0 hrs
[5] = Binding affinity to wild type N-terminal polyhis-tagged TEV protease cleavage site fused Mycobacterium tuberculosis ICL1 expressed in Escherichia coli BL21 (DE3) in absence of Mg2+ by NMR binding analysis
[6] = system: Mycobacterium tuberculosis; assay: as §1, with “wild type N-terminal polyhis-tagged TEV protease cleavage site fused” for “recombinant”, “ICL1 (Ala170-Lys197)” for “CDC1551 ICL2 (Cys215-Arg233)”, “(DE3)” for “(DE3) LOBSTR”; settings: time 12.0 hrs
[7] = Binding affinity to wild type N-terminal polyhis-tagged TEV protease cleavage site fused Mycobacterium tuberculosis ICL1 expressed in Escherichia coli BL21 (DE3) in presence of MgCl2 by NMR binding analysis
[8] = system: Mycobacterium tuberculosis; assay: (§2) Binding affinity to wild type N-terminal polyhis-tagged TEV protease cleavage site fused Mycobacterium tuberculosis ICL1 expressed in Escherichia coli BL21 (DE3) assessed as covalent adduct formation at 1 mM measured after 75 mins in presence of Mg2+ by LC-MS/MS analysis relative to control
[9] = system: Mycobacterium tuberculosis; assay: Binding affinity to wild type N-terminal polyhis-tagged TEV protease cleavage site fused Mycobacterium tuberculosis ICL1 expressed in Escherichia coli BL21 (DE3) assessed as compound-protein covalent adduct formation by measuring molecular mass at 1 mM after 12 hrs in presence of MgCl2 by LC-MS analysis
[10] = system: Mycobacterium tuberculosis; assay: Binding affinity to wild type N-terminal polyhis-tagged TEV protease cleavage site fused Mycobacterium tuberculosis ICL1 expressed in Escherichia coli BL21 (DE3) assessed as covalent adduct formation at 1 mM measured after 5 hrs in presence of Mg2+ by LC-MS/MS analysis relative to control
[11] = Binding affinity to wild type N-terminal polyhis-tagged TEV protease cleavage site fused Mycobacterium tuberculosis ICL1 expressed in Escherichia coli BL21 (DE3) in presence of glyoxylate by NMR binding analysis
[12] = system: Mycobacterium tuberculosis; assay: as §2, with “1 min” for “75 mins”, “Mg2+ and glyoxylate” for “Mg2+”
[13] = system: Mycobacterium tuberculosis; assay: Binding affinity to wild type N-terminal polyhis-tagged TEV protease cleavage site fused Mycobacterium tuberculosis ICL1 expressed in Escherichia coli BL21 (DE3) assessed as compound-protein covalent adduct formation at 1 mM in absence of Mg2+ by LC-MS analysis

## C=C(CC(=O)OC)C(=O)OC
[1]
  IC50: > 10000 µM

## C/C=C(\CC(=O)O)C(=O)O
[1]
  IC50: 3100 µM

## C=C(CC(=O)O)C(=O)O [ITACONATE]
[2]
  Activity: inactive
[3]
  Kd: 123 µM
[4]
  Activity: Active
[5]
  Kd: > 500 µM
[1]
  IC50: 420 µM
[6]
  Activity: Active
[7]
  Kd: 112 µM
[8]
  Activity: 50%
[9]
  Activity: Active
[10]
  Activity: 100%
[11]
  Kd: > 500 µM
[12]
  Activity: 100%
[13]
  Activity: inactive

## O=C(O)C/C(=C\c1ccccc1)C(=O)O
[1]
  IC50: 2600 µM

## C/C=C(\CC(=O)OC)C(=O)OC
[1]
  IC50: > 10000 µM

## O=C(O)/C=C(/CC(=O)O)C(=O)O
[1]
  IC50: 5200 µM

## O=C(O)/C=C(\CC(=O)O)C(=O)O [ACONITIC ACID]
[1]
  IC50: 5020 µM
